Experimental data from publication PMC4012894 (Journal of the American Chemical Society, 2014).

Experiments:
[1] = system: PikCD50N/H238A-RhFRED; experiment: Total turnover number; assay type: biochemical; details: PikCD50N/H238A-RhFRED double mutant
Procedure, shortened: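 Double mutant made by adding H238A to the PikCD50N-RhFRED fusion, to probe the H238 H-bond to the anchoring-group carbonyl. TTN is expressed relative to moles of enzyme.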

[2] = molecular target: T1, PikCD50N-RhFRED (Streptomyces venezuelae, UniProt O87605, D50N); experiment: PikCD50N-RhFRED analytical-scale enzymatic reactions; assay type: biochemical; details: for hydroxylation by PikCD50N-RhFRED (result in words): 0.5 mol % enzyme (5 μM enzyme, 1 mM substrate); for preferred site of hydroxylation (regioselectivity in words): PikCD50N-RhFRED
T1 sequence (O87605 1-416 D50N): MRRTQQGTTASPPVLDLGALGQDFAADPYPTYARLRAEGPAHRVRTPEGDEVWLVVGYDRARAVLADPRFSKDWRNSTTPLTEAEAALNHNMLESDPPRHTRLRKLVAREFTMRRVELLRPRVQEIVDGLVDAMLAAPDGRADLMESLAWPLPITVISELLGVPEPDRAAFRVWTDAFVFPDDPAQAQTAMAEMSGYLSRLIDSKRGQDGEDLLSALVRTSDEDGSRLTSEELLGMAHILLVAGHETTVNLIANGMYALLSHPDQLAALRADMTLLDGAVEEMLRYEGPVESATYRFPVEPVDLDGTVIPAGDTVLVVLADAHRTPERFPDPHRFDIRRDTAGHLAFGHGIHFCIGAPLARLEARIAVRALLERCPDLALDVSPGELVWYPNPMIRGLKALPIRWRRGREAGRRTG
T1 sequence (Q8KU27 445-773 partner): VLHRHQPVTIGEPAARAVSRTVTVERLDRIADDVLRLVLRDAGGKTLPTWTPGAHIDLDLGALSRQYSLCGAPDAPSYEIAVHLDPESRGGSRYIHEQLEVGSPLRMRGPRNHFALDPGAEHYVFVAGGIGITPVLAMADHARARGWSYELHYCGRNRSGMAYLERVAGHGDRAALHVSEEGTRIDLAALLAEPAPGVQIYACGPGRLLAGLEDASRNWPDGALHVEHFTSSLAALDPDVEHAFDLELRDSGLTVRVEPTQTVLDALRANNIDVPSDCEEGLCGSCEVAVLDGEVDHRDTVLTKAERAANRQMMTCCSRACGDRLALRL

[3] = molecular target: T2, PikCD50NH238A (Streptomyces venezuelae, UniProt O87605, D50N/H238A); experiment: Spectroscopic equilibrium substrate binding assay, PikCD50NH238A mutant
T2 sequence (O87605 1-416 D50N/H238A): T1 sequence (O87605 1-416 D50N)
T2 sequence (Q8KU27 445-773 partner): T1 sequence (Q8KU27 445-773 partner)

[4] = molecular target: T1, PikCD50N-RhFRED; experiment: Spectroscopic equilibrium substrate binding assay, PikCD50N-RhFRED

| Structure (SMILES) | TTN D50NH238A [1] | hydroxylation by PikCD50N-RhFRED (result in words) [2] | preferred site of hydroxylation (regioselectivity in words) [2] | Kd [3] | Kd [4] |
| --- | --- | --- | --- | --- | --- |
| CC[C@H]1OC(=O)[C@H](C)[C@@H](OC(=O)c2cccc(CN(C)C)c2)[C@@H](C)C[C@@H](C)C(=O)/C=C/[C@H]1C [16b] | 922 ± 35 | converted to monohydroxylated products | highly regioselective allylic hydroxylation at C-10 | – | – |
| CC[C@H]1OC(=O)[C@H](C)[C@@H](OC(=O)[C@@H]2CCCN2C)[C@@H](C)C[C@@H](C)C(=O)/C=C/[C@H]1C [12b] | 538 ± 20 | – | preferential C-10 hydroxylation | 21 ± 0.7 µM | 28 ± 5.4 µM |
| CC[C@H]1OC(=O)[C@H](C)[C@@H](OC(=O)CCCN(C)C)[C@@H](C)C[C@@H](C)C(=O)/C=C/[C@H]1C [compound 10] | 853 ± 38 | – | – | 168 ± 19 µM | 123 ± 14 µM |
| CC[C@H]1OC(=O)[C@H](C)[C@@H](OC(=O)c2ccccc2CN(C)C)[C@@H](C)C[C@@H](C)C(=O)/C=C/[C@H]1C [compound 14] | 491 ± 26 | converted to monohydroxylated products | favor C-12 hydroxylation | – | – |
| CC[C@H]1OC(=O)[C@H](C)[C@@H](OC(=O)CCN(C)C)[C@@H](C)C[C@@H](C)C(=O)/C=C/[C@H]1C [8b] | 870 ± 38 | – | – | 161 ± 25 µM | 81 ± 15 µM |
| CC[C@H]1OC(=O)[C@H](C)[C@@H](OC(=O)[C@H]2CCCN2C)[C@@H](C)C[C@@H](C)C(=O)/C=C/[C@H]1C [12a] | 542 ± 30 | – | preferential C-10 hydroxylation | 19 ± 1.3 µM | 47 ± 3 µM |
| CC[C@H]1OC(=O)[C@H](C)[C@@H](OC(=O)c2ccc(CN(C)C)cc2)[C@@H](C)C[C@@H](C)C(=O)/C=C/[C@H]1C [16a] | 816 ± 33 | converted to monohydroxylated products | highly regioselective allylic hydroxylation at C-10 | – | – |
